From ChEMBL document CHEMBL4359867, “Design, synthesis and biological evaluation of novel 4-anilinoquinazoline derivatives as hypoxia-selective EGFR and VEGFR-2 dual inhibitors” (Eur J Med Chem, 2019)
pIC50: −log10 of the molar value. Activity calls are given as the source filed them. The rule behind the calls is not given here.

Tests used:
[1] = target: Epidermal growth factor receptor (Homo sapiens, UniProt P00533); experiment: Inhibition of N-terminal GST-tagged human EGFR cytoplasmic domain (669 to 1210 residues) expressed in baculovirus expression system using FAM-22 peptide as substrate incubated for 10 mins followed by substrate addition by caliper method
Epidermal growth factor receptor, sequence (P00533 whole entry, the tested form may be a part): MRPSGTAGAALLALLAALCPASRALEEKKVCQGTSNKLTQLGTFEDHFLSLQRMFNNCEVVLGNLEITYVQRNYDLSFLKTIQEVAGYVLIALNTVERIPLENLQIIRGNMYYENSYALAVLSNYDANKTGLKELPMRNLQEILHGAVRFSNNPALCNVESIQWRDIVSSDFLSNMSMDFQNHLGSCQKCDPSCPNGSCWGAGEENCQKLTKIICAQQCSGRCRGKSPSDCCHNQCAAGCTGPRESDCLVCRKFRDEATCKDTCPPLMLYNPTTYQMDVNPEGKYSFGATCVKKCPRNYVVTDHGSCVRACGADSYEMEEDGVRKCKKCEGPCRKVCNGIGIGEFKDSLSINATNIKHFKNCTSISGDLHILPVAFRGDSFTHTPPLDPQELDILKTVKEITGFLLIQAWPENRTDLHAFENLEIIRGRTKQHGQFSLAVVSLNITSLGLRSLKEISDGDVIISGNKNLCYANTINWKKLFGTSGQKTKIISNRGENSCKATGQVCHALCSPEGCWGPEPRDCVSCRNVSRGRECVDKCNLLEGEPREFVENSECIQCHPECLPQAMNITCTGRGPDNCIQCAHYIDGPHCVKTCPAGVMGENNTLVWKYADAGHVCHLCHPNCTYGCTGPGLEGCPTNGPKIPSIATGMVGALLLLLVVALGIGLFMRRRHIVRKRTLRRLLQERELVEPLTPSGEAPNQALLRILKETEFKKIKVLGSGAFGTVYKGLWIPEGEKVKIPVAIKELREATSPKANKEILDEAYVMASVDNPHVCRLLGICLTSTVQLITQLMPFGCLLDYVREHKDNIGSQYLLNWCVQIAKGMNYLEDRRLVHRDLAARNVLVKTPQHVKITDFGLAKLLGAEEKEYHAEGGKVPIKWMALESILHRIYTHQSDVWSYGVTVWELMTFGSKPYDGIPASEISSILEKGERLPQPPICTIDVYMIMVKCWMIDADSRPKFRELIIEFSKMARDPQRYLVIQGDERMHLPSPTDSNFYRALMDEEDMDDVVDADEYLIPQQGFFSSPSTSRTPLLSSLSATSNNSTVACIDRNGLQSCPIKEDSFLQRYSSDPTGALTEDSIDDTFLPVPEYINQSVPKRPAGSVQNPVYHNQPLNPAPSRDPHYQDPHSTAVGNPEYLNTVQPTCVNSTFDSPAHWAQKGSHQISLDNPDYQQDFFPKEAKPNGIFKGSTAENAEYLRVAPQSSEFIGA

[2] = target: Vascular endothelial growth factor receptor 2 (Homo sapiens, UniProt P35968); experiment: Inhibition of N-terminal GST-tagged human VEGFR2 cytoplasmic domain (790 to 1356 residues) expressed in baculovirus expression system using FAM-22 peptide as substrate incubated for 10 mins followed by substrate addition by caliper method
Vascular endothelial growth factor receptor 2, sequence (P35968 whole entry, the tested form may be a part): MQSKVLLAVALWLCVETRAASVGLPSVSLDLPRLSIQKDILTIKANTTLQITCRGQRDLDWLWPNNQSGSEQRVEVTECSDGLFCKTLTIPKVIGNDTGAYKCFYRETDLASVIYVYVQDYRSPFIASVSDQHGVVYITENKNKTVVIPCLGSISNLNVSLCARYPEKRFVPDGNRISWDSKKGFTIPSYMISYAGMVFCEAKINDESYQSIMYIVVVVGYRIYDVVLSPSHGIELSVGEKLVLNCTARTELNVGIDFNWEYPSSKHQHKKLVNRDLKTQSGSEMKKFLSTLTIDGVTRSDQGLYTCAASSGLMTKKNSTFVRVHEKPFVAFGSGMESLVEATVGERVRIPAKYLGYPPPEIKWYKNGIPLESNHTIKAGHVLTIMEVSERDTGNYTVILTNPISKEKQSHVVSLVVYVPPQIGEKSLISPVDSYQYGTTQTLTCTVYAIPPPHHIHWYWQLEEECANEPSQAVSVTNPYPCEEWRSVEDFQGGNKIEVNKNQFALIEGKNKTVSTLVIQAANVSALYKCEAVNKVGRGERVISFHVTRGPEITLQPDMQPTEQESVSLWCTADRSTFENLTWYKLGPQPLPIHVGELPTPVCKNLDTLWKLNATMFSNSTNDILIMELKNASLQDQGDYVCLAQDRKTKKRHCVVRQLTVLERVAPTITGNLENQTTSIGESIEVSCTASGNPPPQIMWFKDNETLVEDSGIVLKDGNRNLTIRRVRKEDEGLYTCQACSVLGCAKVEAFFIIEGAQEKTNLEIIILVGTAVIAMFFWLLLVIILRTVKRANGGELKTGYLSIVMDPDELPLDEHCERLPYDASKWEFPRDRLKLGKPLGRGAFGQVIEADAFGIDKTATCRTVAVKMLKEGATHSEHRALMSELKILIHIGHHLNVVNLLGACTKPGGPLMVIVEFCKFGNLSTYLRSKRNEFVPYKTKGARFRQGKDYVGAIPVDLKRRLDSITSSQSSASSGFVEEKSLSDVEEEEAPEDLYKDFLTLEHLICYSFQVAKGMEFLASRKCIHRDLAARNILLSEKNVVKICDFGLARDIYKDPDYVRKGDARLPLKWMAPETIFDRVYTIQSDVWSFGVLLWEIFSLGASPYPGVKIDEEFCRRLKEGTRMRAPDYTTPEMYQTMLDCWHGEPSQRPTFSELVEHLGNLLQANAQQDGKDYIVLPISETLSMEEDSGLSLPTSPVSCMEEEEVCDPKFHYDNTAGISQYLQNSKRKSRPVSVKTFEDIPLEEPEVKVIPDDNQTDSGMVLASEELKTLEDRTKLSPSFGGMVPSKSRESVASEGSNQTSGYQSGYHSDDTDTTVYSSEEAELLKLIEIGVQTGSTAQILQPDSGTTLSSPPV
How it was run: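 Compounds (DMSO stocks 40 μM–0.2 nM, ten levels) tested in duplicate. Enzyme preincubated with compound 10 min at room temperature, then FAM-P22 peptide/ATP added and incubated at 28 °C. Stopped with EDTA-containing buffer. IC50 obtained by four-parameter Hill fit; staurosporine as reference.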

A549 [3] = experiment: Antiproliferative activity against human A549 cells assessed as inhibition of cell growth at 0.5 uM after 48 hrs under hypoxic condition (200 uM CoCl2) by CCk-8 assay relative to control (reference value: 59.94%); type: functional
How it was run: (§1)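 RPMI-1640 with 10% fetal calf serum. Compounds dissolved in DMSO. Hypoxia produced chemically with cobalt(II) chloride; normoxic wells received no CoCl2. Viability read by CCK-8 (WST-8) at 450 nm, and inhibition ratio calculated against untreated control.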

NCI-H446 [4] = experiment: Antiproliferative activity against human NCI-H446 cells assessed as hypoxic sensitive enhancement ratio in presence of Cocl2 under irradiation; type: functional
NCI-H446 [5] = experiment: Antiproliferative activity against human NCI-H446 cells assessed as inhibition of cell growth at 0.5 uM in hypoxia condition (200 uM CoCl2) and under irradiation at 8 Gy for 24 hrs and measured after 24 hrs by CCK8 assay (reference value: 68.77%); type: functional
NCI-H446 [6] = experiment: Antiproliferative activity against human NCI-H446 cells assessed as hypoxic sensitive enhancement ratio in presence of CoCl2; type: functional
[7] = Cytotoxicity against human A549 cells assessed as inhibition of cell growth at 0.5 uM after 48 hrs under normoxic condition by CCk-8 assay relative to control; type: cell-based; how it was run: as §1
A549 [8] = experiment: Antiproliferative activity against human A549 cells assessed as inhibition of cell growth at 0.5 uM in hypoxia condition (200 uM CoCl2) and under irradiation at 8 Gy for 24 hrs and measured after 24 hrs by CCK8 assay (reference value: 64.135%); type: functional
[9] = Cytotoxicity against human NCI-H446 cells assessed as inhibition of cell growth at 0.5 uM after 48 hrs under normoxic condition by CCk-8 assay relative to control; type: cell-based; how it was run: as §1
NCI-H446 [10] = experiment: Antiproliferative activity against human NCI-H446 cells assessed as inhibition of cell growth at 0.5 uM after 48 hrs under hypoxic condition (200 uM CoCl2) by CCk-8 assay relative to control (reference value: 65.84%); type: functional; how it was run: as §1
A549 [11] = experiment: Antiproliferative activity against human A549 cells assessed as hypoxic sensitive enhancement ratio in presence of CoCl2; type: functional
A549 [12] = experiment: Antiproliferative activity against human A549 cells assessed as hypoxic sensitive enhancement ratio in presence of Cocl2 under irradiation; type: functional
[13] = Toxicity in Balb/c mouse assessed as effect on clinical signs at 100 mg/kg, po administered 5 times per week for 2 weeks; type: organism-based; settings: in vivo, 336 h
How it was run: (§2)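 Male BALB/c-nu mice dosed orally at 100 mg/kg, five times a week for two weeks with two days off each weekend. Clinical signs of toxicity and body weight monitored.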

A549 [14] = experiment: Downregulation of VEGF expression in human A549 cells at 5 uM after 24 hrs under hypoxic condition by q-PCR analysis relative to control; type: functional
[15] = Toxicity in Balb/c mouse xenografted with human A549 cells assessed as effect on weight loss at 10 mg/kg, po measured up to 17 days; type: organism-based; settings: in vivo, 408 h
How it was run: (§3)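 Male BALB/c-nu mice, 1 × 10^7 A549 cells implanted sc in the flank. Dosing began seven days after implantation: 10 mg/kg oral, daily for 17 days, 5 mice per group, with a vehicle control group. Tumour size measured daily by caliper, with body weight and clinical signs also recorded daily. TGI calculated from volume changes relative to starting volumes versus control.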

A549 [16] = experiment: Antitumour activity against human A549 cells xenografted in Balb/c mouse assessed as tumour growth inhibition at 10 mg/kg, po administered daily and mesured at day 17 relative to control; type: functional; settings: 408 h, read-out: TGI; how it was run: as §3
A549 [17] = experiment: Antitumour activity against human A549 cells xenografted in Balb/c mouse assessed as tumour growth inhibition at 5 mg/kg, po administered daily and measured at day 18 relative to control; type: functional; settings: 432 h, read-out: TGI
How it was run: (§4)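 Male BALB/c-nu mice carrying sc flank A549 xenografts (1 × 10^7 cells). Dosing began 6–7 days post-inoculation, with oral 5, 15 or 50 mg/kg daily for 18 days and 3 mice per group. Tumours measured by caliper on days 4, 6, 8, 11, 13, 15 and 18. TGI derived from volume change from dosing start relative to untreated controls.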

[18] = Toxicity in Balb/c mouse assessed as weight loss at 100 mg/kg, po administered 5 times per week for 2 weeks; type: organism-based; settings: in vivo, 336 h; how it was run: as §2
[19] = Toxicity in po dosed Balb/c mouse assessed as maximum tolerated dose administered 5 times per week for 2 weeks; type: organism-based; settings: in vivo
A549 [20] = experiment: Antitumour activity against human A549 cells xenografted in po dosed Balb/c mouse assessed as tumour growth inhibition administered daily for 18 days and […]; type: functional, organism-based
A549 [21] = experiment: Antitumour activity against human A549 cells xenografted in Balb/c mouse assessed as increase in tumour volume at 10 mg/kg, po administered daily and mesured after 7 days; type: functional, organism-based; how it was run: as §3
A549 [22] = experiment: Downregulation of VEGF expression in human A549 cells at 5 uM after 24 hrs under normoxic condition by q-PCR analysis relative to control; type: cell-based; settings: a549, 24 h
A549 [23] = experiment: Antitumour activity against human A549 cells xenografted in Balb/c mouse assessed as tumour growth inhibition at 15 mg/kg, po administered daily and measured at day 18 relative to control; type: functional; settings: 432 h, read-out: TGI; how it was run: as §4
A549 [24] = experiment: Antitumour activity against human A549 cells xenografted in Balb/c mouse assessed as tumour growth inhibition at 50 mg/kg, po administered daily and measured at day 18 relative to control; type: functional; settings: 432 h, read-out: TGI; how it was run: as §4

| SMILES | pIC50 [1] | pIC50 [2] | inhibition (INH) (A549 [3]) [%] | Ratio (NCI-H446 [4]) | inhibition (INH) (NCI-H446 [5]) [%] | Ratio (NCI-H446 [6]) | inhibition at 48 h, 0.5 µM [7] [%] | inhibition (INH) (A549 [8]) [%] | inhibition at 48 h, 0.5 µM [9] [%] | inhibition (INH) (NCI-H446 [10]) [%] | Ratio (A549 [11]) | Ratio (A549 [12]) | also measured |
| --- | --- | --- | --- | --- | --- | --- | --- | --- | --- | --- | --- | --- | --- |
| COc1cc2c(Nc3ccc(F)cc3Cl)ncnc2cc1OCCOCCOCCNC(=O)Cn1cnc([N+](=O)[O-])n1 | 7.89 | 5.54 | – | – | – | – | – | – | – | – | – | – | – |
| COc1cc2c(Nc3ccc(F)cc3Cl)ncnc2cc1OCCOCCNC(=O)Cn1cnc([N+](=O)[O-])n1 | 7.68 | 5.39 | 69.01 | 0.89 | 83.35 | 1.14 | 10.3 | 77.88 | 13.9 | 80.31 | 1.17 | 0.89 | – |
| COc1cc2c(Nc3ccc(Br)cc3F)ncnc2cc1OCCOCCNC(=O)Cn1cnc([N+](=O)[O-])n1 | 8.23 | 7.43 | 75.86 | 0.93 | 88.66 | 1.17 | 6.75 | 86.41 | 18.9 | 84.37 | 1.32 | 0.96 | Activity [13]: Non-Toxic; fold change (FC) (A549 [14]): 0.0011; Activity [15]: Non-Toxic; inhibition in vivo at 10 mg/kg (A549 [16]): 63.9%; inhibition in vivo at 5 mg/kg (A549 [17]): 31.2%; Activity [18]: Non-Toxic; MTD at 336 h [19]: 100 mg/kg; inhibition (A549 [20]): Dose-dependent effect; Activity (A549 [21]): Active; fold change (FC) (A549 [22]): 0.1571; inhibition in vivo at 15 mg/kg (A549 [23]): 68.3%; inhibition in vivo at 50 mg/kg (A549 [24]): 80.5% |
| COc1cc2c(Nc3ccc(Cl)c(Cl)c3F)ncnc2cc1OCCOCCNC(=O)Cn1cnc([N+](=O)[O-])n1 | – | 7.17 | 82.25 | – | 85 | – | 13.8 | 80.7 | 20.5 | 77.9 | – | – | fold change (FC) (A549 [14]): 0.0037; Activity [15]: Non-Toxic; inhibition in vivo at 10 mg/kg (A549 [16]): 49%; inhibition in vivo at 5 mg/kg (A549 [17]): 28.1%; inhibition (A549 [20]): Dose-dependent effect; Activity (A549 [21]): Active; fold change (FC) (A549 [22]): 0.1833; inhibition in vivo at 15 mg/kg (A549 [23]): 63.9%; inhibition in vivo at 50 mg/kg (A549 [24]): 76.3% |
| COc1cc2c(Nc3ccc(C)c(Br)c3)ncnc2cc1OCCOCCOCCNC(=O)Cn1cnc([N+](=O)[O-])n1 | 8.20 | 6.61 | – | – | – | – | – | – | – | – | – | – | – |
| COc1cc2c(Nc3ccc(F)cc3Cl)ncnc2cc1OCCNC(=O)Cn1cnc([N+](=O)[O-])n1 | 7.32 | 6.29 | – | – | – | – | – | – | – | – | – | – | – |
| COc1cc2c(Nc3ccc(F)cc3)ncnc2cc1OCCOCCNC(=O)Cn1cnc([N+](=O)[O-])n1 | 7.78 | 6.06 | 72.53 | 0.86 | 80.58 | 1.13 | 8.43 | 76.94 | 11.1 | 78.7 | 1.25 | 0.86 | – |
| COc1cc2c(Nc3ccc(F)c(F)c3)ncnc2cc1OCCOCCNC(=O)Cn1cnc([N+](=O)[O-])n1 | 8.43 | 5.96 | – | – | – | – | – | – | – | – | – | – | – |
| COc1cc2c(Nc3ccc(Br)cc3F)ncnc2cc1OCCOCCOCCNC(=O)Cn1cnc([N+](=O)[O-])n1 | 8.31 | 6.66 | 74.36 | 0.91 | 84.92 | 1.08 | 16 | 80.36 | 20.4 | 78.81 | 1.2 | 0.9 | – |
